According to ChEMBL document CHEMBL4706613, “Novel 3-substituted coumarins as selective human carbonic anhydrase IX and XII inhibitors: Synthesis, biological and molecular dynamics analysis” (Eur J Med Chem, 2021):

How the values were obtained:
Carbonic anhydrase 2 [1] = target: T1, Carbonic anhydrase 2 (Homo sapiens, UniProt P00918); experiment: Inhibition of human CA2 preincubated for 6 hrs by phenol red dye based stopped flow CO2 hydration assay
Summary of the method: (§1)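 Ki values are the mean of three separate assays, with errors within ±5–10% of the reported values. Coumarin derivatives were incubated with the enzyme for 6 h before measurement.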

Carbonic anhydrase 9 [2] = target: T2, Carbonic anhydrase 9 (Homo sapiens, UniProt Q16790); experiment: Inhibition of human CA9 preincubated for 6 hrs by phenol red dye based stopped flow CO2 hydration assay; summary of the method: as §1
Carbonic anhydrase 1 [3] = target: T3, Carbonic anhydrase 1 (Homo sapiens, UniProt P00915); experiment: Inhibition of human CA1 preincubated for 6 hrs by phenol red dye based stopped flow CO2 hydration assay; summary of the method: as §1
Carbonic anhydrase 9 [4] = target: T2, Carbonic anhydrase 9; experiment: Inhibition of human CA9 preincubated for 15 mins by phenol red dye based stopped flow CO2 hydration assay
Carbonic anhydrase 2 [5] = target: T1, Carbonic anhydrase 2; experiment: Inhibition of human CA2 preincubated for 15 mins by phenol red dye based stopped flow CO2 hydration assay
Carbonic anhydrase 1 [6] = target: T3, Carbonic anhydrase 1; experiment: Inhibition of human CA1 preincubated for 15 mins by phenol red dye based stopped flow CO2 hydration assay
Carbonic anhydrase 12 = Carbonic anhydrase 12 (Homo sapiens, UniProt O43570); experiment: Inhibition of human CA12 preincubated for 6 hrs by phenol red dye based stopped flow CO2 hydration assay
Sequence of Carbonic anhydrase 12 (O43570 whole entry): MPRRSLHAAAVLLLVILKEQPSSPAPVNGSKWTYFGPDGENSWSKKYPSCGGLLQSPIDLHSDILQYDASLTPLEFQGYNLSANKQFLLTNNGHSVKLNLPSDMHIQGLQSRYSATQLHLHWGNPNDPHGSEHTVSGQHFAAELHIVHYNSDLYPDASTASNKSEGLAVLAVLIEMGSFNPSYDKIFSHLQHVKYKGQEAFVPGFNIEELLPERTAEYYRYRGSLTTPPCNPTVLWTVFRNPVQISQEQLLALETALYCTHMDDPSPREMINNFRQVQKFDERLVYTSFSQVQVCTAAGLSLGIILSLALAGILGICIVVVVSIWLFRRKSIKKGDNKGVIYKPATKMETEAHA

T3 sequence (P00915 whole entry): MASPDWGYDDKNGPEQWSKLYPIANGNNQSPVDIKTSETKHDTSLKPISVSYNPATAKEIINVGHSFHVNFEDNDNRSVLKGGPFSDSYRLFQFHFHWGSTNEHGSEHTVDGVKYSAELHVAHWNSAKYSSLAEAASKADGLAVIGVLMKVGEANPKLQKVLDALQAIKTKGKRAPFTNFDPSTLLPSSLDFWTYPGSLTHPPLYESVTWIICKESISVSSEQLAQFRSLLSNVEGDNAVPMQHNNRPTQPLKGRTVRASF

| Structure (SMILES) | Ki (Carbonic anhydrase 2 [1]) [nM] | Ki (Carbonic anhydrase 9 [2]) [nM] | Ki (Carbonic anhydrase 1 [3]) [nM] | Ki (Carbonic anhydrase 9 [4]) [nM] | Ki (Carbonic anhydrase 2 [5]) [nM] | Ki (Carbonic anhydrase 1 [6]) [nM] | Ki (Carbonic anhydrase 12) [nM] |
| --- | --- | --- | --- | --- | --- | --- | --- |
| C/C(=N\Nc1ccc(S(N)(=O)=O)cc1)c1cc2ccccc2oc1=O | – | – | – | 43.8 | – | – | – |
| Cc1ccc(S(=O)(=O)CC(=O)c2cc3ccccc3oc2=O)cc1 | > 100000 | 66.3 | > 100000 | – | – | – | – |
| O=C(CS(=O)(=O)c1ccccc1)c1cc2ccccc2oc1=O | > 100000 | 41.4 | > 100000 | – | – | – | 60.1 |
| C/C(=N\NC(=O)c1ccc(S(N)(=O)=O)cc1)c1cc2cc(Br)ccc2oc1=O | – | – | – | 19.8 | 12.1 | 92.5 | – |
| Cc1ccc(S(=O)(=O)C/C(=N\Nc2ccc(S(N)(=O)=O)cc2)c2cc3cc(Br)ccc3oc2=O)cc1 | – | – | – | – | 538 | 3960 | – |
| C/C(=N\Nc1ccc(S(N)(=O)=O)cc1)c1cc2cc(Br)ccc2oc1=O | – | – | – | 24.2 | – | – | – |
| Cc1ccc(S(=O)(=O)CC(=O)c2cc3cc(Br)ccc3oc2=O)cc1 | > 100000 | 87.2 | > 100000 | – | – | – | – |
| Cc1ccc(S(=O)(=O)C/C(=N\Nc2ccc(S(N)(=O)=O)cc2)c2cc3ccccc3oc2=O)cc1 | – | – | – | 76 | 560 | 2600 | – |
| C/C(=N\NC(=O)c1ccc(S(N)(=O)=O)cc1)c1cc2ccccc2oc1=O | – | – | – | 31.6 | 26.3 | 77.6 | – |

Next, values leading:

| Ki (Carbonic anhydrase 2 [1]) [nM] | Ki (Carbonic anhydrase 9 [2]) [nM] | Ki (Carbonic anhydrase 1 [3]) [nM] | Ki (Carbonic anhydrase 9 [4]) [nM] | Ki (Carbonic anhydrase 2 [5]) [nM] | Ki (Carbonic anhydrase 1 [6]) [nM] | Ki (Carbonic anhydrase 12) [nM] | Structure (SMILES) |
| --- | --- | --- | --- | --- | --- | --- | --- |
| > 100000 | 8860 | > 100000 | – | – | – | – | O=C(N/N=C(\CS(=O)(=O)c1ccccc1)c1cc2cc(Br)ccc2oc1=O)c1ccccc1 |
| > 100000 | 1500 | > 100000 | – | – | – | – | O=c1oc2ccccc2cc1/C(CS(=O)(=O)c1ccccc1)=N/Nc1ccccc1 |
| – | – | – | 42.1 | 365 | 1350 | – | Cc1ccc(S(=O)(=O)C/C(=N\NC(=O)c2ccc(S(N)(=O)=O)cc2)c2cc3ccccc3oc2=O)cc1 |
| > 100000 | 76.6 | > 100000 | – | – | – | – | O=C(CS(=O)(=O)c1ccccc1)c1cc2cc(Br)ccc2oc1=O |
| > 100000 | 3940 | > 100000 | – | – | – | – | Cc1ccc(S(=O)(=O)C/C(=N\Nc2ccccc2)c2cc3ccccc3oc2=O)cc1 |
| – | – | – | 18.6 | 225 | 1540 | – | NS(=O)(=O)c1ccc(C(=O)N/N=C(\CS(=O)(=O)c2ccccc2)c2cc3ccccc3oc2=O)cc1 |
| > 100000 | 16000 | > 100000 | – | – | – | – | O=C(N/N=C(\CS(=O)(=O)c1ccccc1)c1cc2ccccc2oc1=O)c1ccccc1 |
| – | – | – | 63.6 | 276 | 3460 | – | NS(=O)(=O)c1ccc(N/N=C(\CS(=O)(=O)c2ccccc2)c2cc3cc(Br)ccc3oc2=O)cc1 |
| – | – | – | 89.1 | 442 | 824 | – | NS(=O)(=O)c1ccc(N/N=C(\CS(=O)(=O)c2ccccc2)c2cc3ccccc3oc2=O)cc1 |
| > 100000 | 4640 | > 100000 | – | – | – | – | O=c1oc2ccc(Br)cc2cc1/C(CS(=O)(=O)c1ccccc1)=N/Nc1ccccc1 |
| > 100000 | 8110 | > 100000 | – | – | – | – | Cc1ccc(S(=O)(=O)C/C(=N\Nc2ccccc2)c2cc3cc(Br)ccc3oc2=O)cc1 |
